Calls of active or inactive are those of the source. The rule behind the calls is not given here.
Key:
[1] = test system: Acinetobacter baumannii; experiment: Antibacterial activity against Acinetobacter baumannii ATCC 19606 using iron-deficient M9 minimal media after 15 hrs by broth microdilution assay; type: functional, organism-based; details: ATCC 19606 = CIP 70.34 = JCM 6841
How it was run: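 ATCC 19606 grown overnight at 30 °C on LB agar, washed twice and resuspended in M9 minimal medium with 0.2% casamino acids and 200 μM dipyridyl. Inoculated at A600 0.0003 in this medium plus 1 μM FeCl3. Inhibitors from DMSO at 100 μM final, in triplicate. Tetracycline (100 ng/mL) and 1% DMSO as controls. Incubated at 30 °C; A600 read at 15 h.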

[2] = Displacement of Fl-Sal-AMS from Acinetobacter baumanni BasE expressed in Escherichia coli after 30 mins by fluorescence polarization assay; set-up: species or system Acinetobacter baumannii
[3] = Displacement of Fl-Sal-AMS from Mycobacterium tuberculosis MbtA expressed in Escherichia coli after 30 mins by fluorescence polarization assay
[4] = test system: Acinetobacter baumannii; experiment: Antibacterial activity against Acinetobacter baumannii ATCC 19606 using iron-replete M9 minimal media after 15 hrs by broth microdilution assay; type: functional, organism-based; details: ATCC 19606 = CIP 70.34 = JCM 6841
How it was run: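 ATCC 19606 grown overnight at 30 °C on LB agar, washed twice in dipyridyl-containing M9/casamino acids medium, then diluted to A600 0.0003 in M9 minimal medium with 0.2% casamino acids plus 200 μM FeCl3. Inhibitors from DMSO at 100 μM final, in triplicate. Controls were tetracycline (100 ng/mL) and 1% DMSO. Incubated at 30 °C, A600 measured at 15 h.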

| Compound | Activity [1] | Kd ([2]; read-out: Kd) [µM] | Kd [3] [µM] | Activity [4] | Kd [2] |
| --- | --- | --- | --- | --- | --- |
| O=C(O)c1cc(-c2ccc(-c3ccccc3)cc2)nc2c1cnn2Cc1ccncc1 | inactive | 0.125 | 3.5 | inactive | – |
| O=C(O)c1cc(-c2ccc(Cl)cc2)nc2c1cnn2Cc1ccncc1 | inactive | – | – | inactive | – |
| O=C(O)c1cc(-c2ccc(-c3ccc(Cl)nc3)nc2)nc2c1cnn2Cc1ccncc1 | inactive | – | – | inactive | – |
| O=C(NC1CC1)c1cc(-c2ccccc2)nc2c1cnn2Cc1ccncc1 | inactive | 0.15 | > 100 | inactive | – |
| CN(C)C(=O)c1cc(-c2ccccc2)nc2c1cnn2Cc1ccncc1 | inactive | 0.334 | > 50 | inactive | – |
| CCCCCCCCCCCCCCCCOc1ccc(-c2cc(C(=O)O)c3cnn(Cc4ccncc4)c3n2)cc1 | inactive | – | – | inactive | ND(Insoluble) |
| CS(=O)(=O)c1ccc(-c2cc(C(=O)O)c3cnn(Cc4ccncc4)c3n2)cc1 | inactive | – | – | inactive | – |
| O=C(O)c1cc(-c2ccc(Cl)nc2)nc2c1cnn2Cc1ccncc1 | inactive | – | – | inactive | – |
| COc1ccc(Cn2ncc3c(C(=O)O)cc(Nc4ccccc4)nc32)cc1 | inactive | > 100 | – | inactive | – |
| O=C(O)c1cc(C#Cc2ccccc2)nc2c1cnn2Cc1ccncc1 | inactive | 0.421 | 3 | inactive | – |
| O=C(O)c1cc(=O)[nH]c2c1cnn2Cc1ccncc1 | inactive | > 100 | – | inactive | – |
| O=C(O)c1cc(-c2ccccc2)nc2[nH]ncc12 | inactive | > 100 | – | inactive | – |
| O=C(O)c1cc(-c2ccc(CO)cc2)nc2c1cnn2Cc1ccncc1 | inactive | 0.247 | 3.7 | inactive | – |
| Cc1cccc(-c2cc(C(=O)O)c3cnn(Cc4ccncc4)c3n2)c1 | inactive | 0.158 | 7.4 | inactive | – |
| O=C(O)c1cc(-c2ccccc2)nc2c1cnn2Cc1ccccc1 | inactive | > 100 | – | inactive | – |
| CCn1ncc2c(C(=O)O)cc(-c3ccccc3)nc21 | inactive | > 500 | – | inactive | – |
| O=C(O)c1cc(-c2cccc(-c3ccccc3)c2)nc2c1cnn2Cc1ccncc1 | inactive | 0.164 | 3.6 | inactive | – |
| COc1ccc(COc2ccc(-c3cc(C(=O)O)c4cnn(Cc5ccncc5)c4n3)cc2)cc1 | inactive | 0.0445 | 5.8 | inactive | – |
| NC(=O)c1ccc(-c2cc(C(=O)O)c3cnn(Cc4ccncc4)c3n2)cc1 | inactive | 0.288 | 1 | inactive | – |

| Compound | Activity [1] | Kd ([2]; read-out: Kd) [µM] | Kd [3] [µM] | Activity [4] | Kd [2] |
| --- | --- | --- | --- | --- | --- |
| CSc1ccc(-c2cc(C(=O)O)c3cnn(Cc4ccncc4)c3n2)cc1 | inactive | – | – | inactive | – |
| Cc1ccc(-c2cc(C(=O)O)c3cnn(Cc4ccncc4)c3n2)s1 | inactive | 0.0076 | 2.6 | inactive | – |
| O=C(O)c1cc(-c2ccccc2)cc2c1ccn2Cc1ccncc1 | inactive | 52.2 | 161 | inactive | – |
| O=c1cc(-c2ccccc2)[nH]c2c1cnn2Cc1ccncc1 | inactive | > 100 | – | inactive | – |
| O=C(O)c1cc(-c2ccc(F)cc2)nc2c1cnn2Cc1ccncc1 | inactive | 0.028 | 1.89 | inactive | – |
| OCc1cc(-c2ccccc2)nc2c1cnn2Cc1ccncc1 | inactive | 0.102 | 16.8 | inactive | – |
| CC(=O)c1ccc(-c2cc(C(=O)O)c3cnn(Cc4ccncc4)c3n2)s1 | inactive | – | – | inactive | – |
| CN(C)c1ccc(-c2cc(C(=O)O)c3cnn(Cc4ccncc4)c3n2)cc1 | inactive | 0.628 | 1.7 | inactive | – |
| C=Cc1cc(C(=O)O)c2cnn(Cc3ccncc3)c2n1 | inactive | 1.9 | > 100 | inactive | – |
| CCNC(=O)c1cc(-c2ccccc2)nc2c1cnn2Cc1ccncc1 | inactive | 0.908 | > 50 | inactive | – |
| O=C(O)c1ccc(-c2cc(C(=O)O)c3cnn(Cc4ccncc4)c3n2)cc1O | inactive | – | – | inactive | – |
| O=C(O)c1cc(-c2cccc(Cl)c2)nc2c1cnn2Cc1ccncc1 | inactive | 0.026 | 4.6 | inactive | – |
| COc1ccc(Cn2ncc3c(C(=O)O)cc(-c4ccccc4)nc32)cc1 | inactive | > 100 | – | inactive | – |
| Cc1ccc(-c2cc(C(=O)O)c3cnn(Cc4ccncc4)c3n2)cc1 | inactive | 0.212 | 1.44 | inactive | – |
| O=C(O)c1cc(-c2ccc(-c3ccc(Br)cc3)cc2)nc2c1cnn2Cc1ccncc1 | inactive | 0.181 | 19.7 | inactive | – |
| O=C(O)c1cc(-c2cccs2)nc2c1cnn2Cc1ccncc1 | inactive | 0.443 | 6.68 | inactive | – |
| O=C(O)c1cc(-c2ccccc2O)nc2c1cnn2Cc1ccncc1 | inactive | 0.255 | 6.5 | inactive | – |
| COc1cc(-c2cc(C(=O)O)c3cnn(Cc4ccncc4)c3n2)ccc1C(=O)O | inactive | 1.7 | 49.9 | inactive | – |
| O=C(O)c1cc(/C=C/c2ccccc2)nc2c1cnn2Cc1ccncc1 | inactive | 0.28 | 5.1 | inactive | – |

| Compound | Activity [1] | Kd ([2]; read-out: Kd) [µM] | Kd [3] [µM] | Activity [4] | Kd [2] |
| --- | --- | --- | --- | --- | --- |
| CNC(=O)c1cc(-c2ccccc2)nc2c1cnn2Cc1ccncc1 | inactive | 0.42 | > 50 | inactive | – |
| O=C(O)c1cc(-c2cccc(O)c2)nc2c1cnn2Cc1ccncc1 | inactive | 0.124 | 7.67 | inactive | – |
| CC(=O)c1ccc(-c2cc(C(=O)O)c3cnn(Cc4ccncc4)c3n2)cc1 | inactive | – | – | inactive | – |
| O=C(O)c1cc(-c2ccccc2)nc2c1cnn2Cc1ccco1 | inactive | > 100 | – | inactive | – |
| Nc1cc(-c2ccccc2)nc2c1cnn2Cc1ccncc1 | inactive | 0.2 | 36.4 | inactive | – |
| Nc1ccc(-c2cc(C(=O)O)c3cnn(Cc4ccncc4)c3n2)cc1 | inactive | 0.0782 | 4.08 | inactive | – |
| O=C(O)c1cc(-c2ccccc2)cc2nn(Cc3ccncc3)cc12 | inactive | 66.4 | 58 | inactive | – |
| CC(C)n1ncc2c(C(=O)O)cc(-c3ccccc3)nc21 | inactive | > 500 | – | inactive | – |
| C#Cc1cc(C(=O)O)c2cnn(Cc3ccncc3)c2n1 | inactive | 2.04 | 18.5 | inactive | – |
| O=C(O)c1cc(-c2cn[nH]c2)nc2c1cnn2Cc1ccncc1 | inactive | 2.3 | 27.9 | inactive | – |
| O=C(O)c1cc(-c2cncnc2)nc2c1cnn2Cc1ccncc1 | inactive | 0.583 | 13.6 | inactive | – |
| O=C(O)c1cc(-c2ccc(Br)cc2)nc2c1cnn2Cc1ccncc1 | inactive | – | – | inactive | – |
| COc1ccc(-c2cc(C(=O)O)c3cnn(Cc4ccncc4)c3n2)cc1 | inactive | 0.0782 | 3.23 | inactive | – |
| O=C(O)c1cc(-c2ccccc2Cl)nc2c1cnn2Cc1ccncc1 | inactive | 2.48 | > 100 | inactive | – |
| N#Cc1ccc(-c2cc(C(=O)O)c3cnn(Cc4ccncc4)c3n2)cc1 | inactive | – | – | inactive | – |
| O=C(O)c1cc(-c2ccccc2)nc2c1cnn2Cc1cccnc1 | inactive | > 100 | – | inactive | – |
| O=C(O)c1cc(-c2cc3ccccc3s2)nc2c1cnn2Cc1ccncc1 | inactive | – | – | inactive | – |
| O=C(O)c1cc(-c2ccc(C(F)(F)F)cc2)nc2c1cnn2Cc1ccncc1 | inactive | – | – | inactive | – |
| O=C(O)c1cc(-c2ccc([N+](=O)[O-])cc2)nc2c1cnn2Cc1ccncc1 | inactive | – | – | inactive | – |

— ChEMBL document CHEMBL2321876
